Data on four molecules can be found in ChEMBL document CHEMBL1139209, “Cytotoxic constituents of the stems of Cinnamomum subavenium” (2007).

Common to all, as to type: functional, Homo sapiens
The subject of experiment [1] is SW480. The experiment can be described thus: Cell cycle arrest in SW480 cells by accumulation at S phase at 75 uM after 24 hrs by propidium iodide staining. Put shortly:
(§1)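 SW480 human colorectal cancer cells (ATCC) grown in DMEM with 10% FBS, penicillin/streptomycin in 60 mm dishes; medium replenished at 80% confluence. Monolayers exposed 24 h to 0, 25, 50, 75 or 100 µM (DMSO stock, 0.1% DMSO final). Adherent plus floating cells fixed in PBS-methanol (1:2) ≥18 h at 4 °C, stained 30 min with 50 µg/mL PI plus RNase A.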

The test system of experiment [2] is SW480. Kind of experiment: Cell cycle arrest in SW480 cells by accumulation at G1 phase at 50 uM after 24 hrs by propidium iodide staining. An outline of the steps:
as §1

The test system of experiment [3] is SW480. Kind of experiment: Cell cycle arrest in SW480 cells by accumulation at S phase at 50 uM after 24 hrs by propidium iodide staining. An outline of the steps: as §1
Experiment [4] deals with SW480. Kind of experiment: Cell cycle arrest in SW480 cells by accumulation at G2/M phase at 50 uM after 24 hrs by propidium iodide staining. An outline of the steps:
as §1

Experiment [5] concerns SW480. Kind of experiment: DNA damage assessed as accumulation in subG1 level of cell cycle arrest in SW480 cells at 100 uM after 24 hrs by propidium iodide staining. Put shortly:
as §1

Experiment [6] relates to SW480. Kind of experiment: DNA damage assessed as accumulation in subG1 level of cell cycle arrest in SW480 cells at 50 uM after 24 hrs by propidium iodide staining. An outline of the steps:
as §1

For experiment [7], the system named is SW480. The experiment can be described thus: Cell cycle arrest in SW480 cells by accumulation at G1 phase at 100 uM after 24 hrs by propidium iodide staining. An outline of the steps:
as §1

For experiment [8], the system named is SW480. The experiment can be described thus: Cell cycle arrest in SW480 cells by accumulation at G1 phase at 75 uM after 24 hrs by propidium iodide staining. Put shortly:
as §1

Experiment [9] relates to SW480. Kind of experiment: Cell cycle arrest in SW480 cells by accumulation at S phase at 25 uM after 24 hrs by propidium iodide staining. An outline of the steps:
as §1

In experiment [10] the test system is SW480. Kind of experiment: Cell cycle arrest in SW480 cells by accumulation at G1 phase at 25 uM after 24 hrs by propidium iodide staining. Put shortly: as §1
The subject of experiment [11] is SW480. The experiment can be described thus: Cell cycle arrest in SW480 cells by accumulation at G2/M phase at 100 uM after 24 hrs by propidium iodide staining. An outline of the steps:
as §1

Experiment [12] has as its system SW480. Kind of experiment: DNA damage assessed as accumulation in subG1 level of cell cycle arrest in SW480 cells at 75 uM after 24 hrs by propidium iodide staining. An outline of the steps: as §1
In experiment [13] the test system is SW480. Kind of experiment: Cell cycle arrest in SW480 cells by accumulation at G2/M phase at 25 uM after 24 hrs by propidium iodide staining. An outline of the steps:
as §1

Experiment [14] deals with SW480. Kind of experiment: Cell cycle arrest in SW480 cells by accumulation at G2/M phase at 75 uM after 24 hrs by propidium iodide staining. Put shortly:
as §1

Experiment [15] deals with SW480. The experiment can be described thus: Cell cycle arrest in SW480 cells by accumulation at S phase at 100 uM after 24 hrs by propidium iodide staining. Put shortly: as §1
Experiment [16] relates to SW480. Kind of experiment: DNA damage assessed as accumulation in subG1 level of cell cycle arrest in SW480 cells at 25 uM after 24 hrs by propidium iodide staining. Put shortly: as §1

With `CCCCCCCCCCCCC/C=C(/C(=O)OC)[C@H](O)C(C)=O` [SECOSUBAMOLIDE], the Activity amounted to 38.3% with SW480 [1]; 47.9% in the experiment with SW480 [2]; 40.6% in the experiment with SW480 [3]; 11.4% with SW480 [4]; 51.8% with SW480 [5]; 9.1% with SW480 [6]. Besides, the Activity with SW480 [7] was found to be 47.9%; in the experiment with SW480 [8], 49%; in the experiment with SW480 [9], 39.5%; with SW480 [10], 47.1%; in the experiment with SW480 [11], 17.6%; in the experiment on SW480 [12], 23.4%. Besides, the Activity turned out to be 13.4% in the experiment on SW480 [13], 12.8% in the experiment with SW480 [14] and 34.5% in the experiment on SW480 [15].
Take `CCCCCCCCCCCCC/C=C1\C(=O)O[C@@](C)(OC)[C@@H]1O` [SUBAMOLIDE A]: the Activity was 42% in the experiment with SW480 [1]; 46.3% with SW480 [2]; 41% with SW480 [3]; 12.8% in the experiment on SW480 [4]; 64.4% in the experiment on SW480 [5]; 25.4% in the experiment on SW480 [6]. Besides, the Activity with SW480 [7] was found to be 52.6%; in the experiment on SW480 [16], 8.5%; with SW480 [8] it was 45%; with SW480 [9], 39.6%; in the experiment with SW480 [10] it was 48.2%; with SW480 [11], 17.7%. Moreover, the Activity with SW480 [12] worked out at 27.3%; with SW480 [13], 12.2%; with SW480 [14] it was 13%; with SW480 [15], 29.8%.
For `CCCCCCCCCCCCC/C=C1/C(=O)O[C@@](C)(OC)[C@@H]1O` [SUBAMOLIDE B], the Activity came to 33.4% in the experiment on SW480 [1]; 44.2% in the experiment on SW480 [2]; 38.8% in the experiment with SW480 [3]; 16.9% in the experiment on SW480 [4]; 71% in the experiment on SW480 [5]; 23.7% in the experiment on SW480 [6]. Also, the Activity in the experiment on SW480 [7] turned out to be 46%; with SW480 [16], 6.6%; with SW480 [8], 45.8%; in the experiment with SW480 [9] it was 46%; in the experiment with SW480 [10], 47.7%; with SW480 [11] it was 16.6%. Further, the Activity is 47.2% with SW480 [12], 6.4% in the experiment on SW480 [13], 20.8% with SW480 [14] and 37.4% with SW480 [15].
For `C=C1C=C(C(CCCCCCCCCCCCCC)OC)C(=O)O1` (stereo not drawn) [SUBAMOLIDE C], the Activity in the experiment on SW480 [1] is given as 43.1%; in the experiment with SW480 [2], 47.6%; in the experiment on SW480 [3] it was 41.2%; in the experiment with SW480 [4], 11.3%; in the experiment on SW480 [5], 38.8%; with SW480 [6], 11%. The Activity came out at 47.8% with SW480 [7]; 6.1% with SW480 [16]; 44.5% with SW480 [8]; 45.8% in the experiment on SW480 [9]; 44.4% in the experiment with SW480 [10]; 19.3% with SW480 [11]. Also, the Activity is on record as 34.6% in the experiment with SW480 [12], 9.8% in the experiment with SW480 [13], 12.4% in the experiment with SW480 [14] and 33% with SW480 [15].
